# Rows were chosen to be rich in hits. Some 1.5% of all compounds tested hit in one or more screens of this group.
# NR2E3 ag-1: human photoreceptor-specific nuclear receptor agonism. Q9Y5X4. CHO-S Gal4-NCOR/VP16-NR2E3 two-hybrid, luciferase. inhibition of corepressor binding, % at 3.98 µM. 0.35% of 360,000 active;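 active = inhibition above the mean of all tested compounds plus 3 SD, cut at about 70% in these data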;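 also: 0% = DMSO with NR2E3 transfected cells and 100% = cells lacking NR2E3 construct; higher means lower luciferase signal from less NR2E3 corepressor binding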
# NR1D1 modulator: modulators of human Rev-erb alpha DNA binding; P20393; Rev-erbα–FITC-DNA binding, fluorescence polarization, 90 min; activity, % at 10 µM; 0.79% of 370,000 active; AID 1259318;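 active = activity above about 14%, limit read from the data; passing the limit was not always enough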;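 also: 0% = DMSO wells with 35 nM protein and 100% = DMSO wells with 750 nM protein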
# Target sequence (P20393 whole entry, looked up): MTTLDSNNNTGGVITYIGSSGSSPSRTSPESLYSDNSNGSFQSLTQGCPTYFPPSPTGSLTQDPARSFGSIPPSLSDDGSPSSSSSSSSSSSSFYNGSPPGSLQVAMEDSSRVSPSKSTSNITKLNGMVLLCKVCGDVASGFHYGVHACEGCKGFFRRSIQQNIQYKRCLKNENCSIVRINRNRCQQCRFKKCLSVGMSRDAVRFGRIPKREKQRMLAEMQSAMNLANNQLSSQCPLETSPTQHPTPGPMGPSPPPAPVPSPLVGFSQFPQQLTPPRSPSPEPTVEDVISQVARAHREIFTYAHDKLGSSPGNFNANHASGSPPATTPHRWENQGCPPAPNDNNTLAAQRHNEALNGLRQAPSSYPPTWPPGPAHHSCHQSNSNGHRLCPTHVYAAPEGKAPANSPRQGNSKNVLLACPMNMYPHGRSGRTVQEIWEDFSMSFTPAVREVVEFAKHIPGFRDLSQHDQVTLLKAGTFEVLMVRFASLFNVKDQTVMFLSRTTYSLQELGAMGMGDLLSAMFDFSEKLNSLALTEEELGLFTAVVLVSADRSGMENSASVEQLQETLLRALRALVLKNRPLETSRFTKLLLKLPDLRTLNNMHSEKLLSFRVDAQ
# NR2E3 ag-2: activates human photoreceptor nuclear receptor NR2E3. Q9Y5X4. GST-NR2E3/biotin-RetCOR TR-FRET, 1536-well. inhibition of corepressor binding, % at 4.78 µM. 0.12% of 320,000 active. AID 2300;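 active = percent inhibition above the cutoff of mean plus 3 SD of all tested compounds, set per screening campaign, cut at about 20% in these data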;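 also: 0% = DMSO wells and 100% = biotin wells as full block of FRET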
#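 System: GST-tagged NR2E3 plus biotinylated RetCOR corepressor; Buffer or medium: pH 7.5 Tris-based buffer; Probe or stimulus: RetCOR corepressor, biotinylated, 7 nM; Doses: compound at 4.8 µM, single dose; Schedule: 5 h incubation at 4 °C; Technique: time-resolved FRET; Evaluation: percent inhibition of TR-FRET ratio; Replication: one well per compound, singlicate testing.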
# PG9 binder: binds the HIV-1 gp120 antibody PG9 | 0.43% of 360,000 active | TR-FRET gp120-PG9 antibody binding | inhibition, % at 6.7 µM; in the data active = inhibition above about 8.5%
# NR2E3 ag confirm: confirmation of human NR2E3 agonists; inhibition, % at 3.98 µM; shares compounds with NR2E3 ag-1; 51% of 2,300 active; CHO-S mammalian two-hybrid NR2E3-NCOR, luciferase luminescence; AID 624378;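 active = average inhibition above a cutoff equal to the mean inhibition of all tested compounds plus one SD, cut at about 70% in these data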;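 also: 0% = DMSO in NR2E3 cells and 100% = DMSO in cells lacking NR2E3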
# VP16 counter: counter-screen for NR2E3 agonists: GAL4-VP16 reporter inhibitors; shares compounds with NR2E3 ag-1; CHO-S GAL4-VP16 luciferase reporter, luminescence; inhibition, % at 3.98 µM; 29% of 2,300 active; AID 624379;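 active = mean inhibition above a cutoff equal to the average over all tested compounds plus one standard deviation, cut at about 70% in these data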;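 also: luciferase from a UAS reporter driven by GAL4-VP16 transactivation; 0% = DMSO with VP16-transfected cells and 100% = DMSO with cells lacking VP16; higher means less reporter light so more repression of VP16 activity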
# Starred values were filed as active, the others as inactive; x = no result given.
SMILES,NR2E3 ag-1,NR1D1 modulator,NR2E3 ag-2,PG9 binder,NR2E3 ag confirm,VP16 counter
Cc1ccnc(SCC(=O)Nc2sc3c(c2C#N)CCCC3)n1,85.5*,-4.8,1.7,1.7,91.8*,85.2*
COC(=O)C[C@@H]1CC[C@H]2[C@@H](COc3ccc(NC(=O)NC(C)C)cc3C(=O)N2C)O1,x,1.9,x,x,x,x
COc1ccccc1NS(=O)(=O)c1ccc2oc(SC(C)C(=O)N3CCNC3=O)nc2c1 (stereo not given),55.8,-1.3,1.8,1.3,6.3,22.0
CCC(C)Oc1cc(-c2ccnc(Nc3cccc(Cl)c3)n2)ccn1 (stereo not given),57.5,-1.9,0.7,-1.0,94.0*,41.1
Cc1cc(C(=O)NNc2ccc(Cl)cc2)no1,64.3,2.9,1.5,-1.3,33.9,6.0
CC(C)Cn1c(N)c(C(=O)CSc2nc3ncc(Cl)cc3[nH]2)c(=O)n(C)c1=O,18.4,1.8,-3.0,-2.1,x,x
COc1cc(/C=N/NC(=O)c2sc(N)c(C#N)c2C)cc(Br)c1O,59.9,5.1,-2.5,-7.6,4.1,-6.4
CCc1ccc([C@@H]2CC=C(C(=O)O)[C@H](c3ccc(C(C)(C)C)cc3)N2S(=O)(=O)c2ccc(C)cc2)cc1,92.6*,-16.8,x,-2.4,95.5*,61.7
COc1cccc(CNC(=O)[C@@H]2CCCN2C(=O)[C@H]2CCCCN2C(=O)c2cccc3ccccc23)c1,85.7*,x,x,x,80.7*,63.2
COc1ccccc1CNc1nc(NCc2ccccc2F)c2sccc2n1,81.7*,x,x,x,94.1*,76.3*
Cc1cc(C(=O)COc2cccnc2[N+](=O)[O-])c(C)n1Cc1cccs1,69.8,-2.4,0.7,-2.0,73.2*,57.6
CCOC(=O)Cn1cc(CN2CCS(=O)(=O)N(Cc3ccc(OC)cc3)C(C(=O)OC)C2)nn1 (stereo not given),x,4.7,x,x,x,x
COc1cccc2sc(Nc3nc(-c4ccccn4)cs3)nc12,97.3*,x,2.4,x,99.9*,-24.8
COc1ccc(CC2C(=O)NC(C)C(=O)N(C)C3Cc4ccc(cc4)Oc4cc(ccc4O)CC(C(=O)NC(C)C(=O)NC(C)C(=O)N2C)N(C)C3=O)cc1 (stereo not given),103.2*,4.2,x,0.1,99.1*,96.4*
O=C(CCc1ccccc1)N[C@H]1[C@@H](OC(=O)c2cccnc2)CCC[C@]12C(=O)N(Cc1ccccc1)c1ccccc12,x,-5.3,x,x,x,x
Cc1cc(C(=O)CSc2nnc3ccccn23)c(C)n1-c1ccccc1,61.6,-0.8,-1.1,0.7,97.7*,-74.1
CC(=O)Nc1ccccc1OCC(=O)c1cc(C)n(Cc2cccs2)c1C,90.2*,1.9,-0.1,2.5,93.0*,72.5*
CCc1cc2ccc(C)c(C)c2nc1SCC(=O)Nc1cc(C)on1,19.5,15.7,1.3,1.1,x,x
COc1ccc(CCNS(=O)(=O)c2ccc(N3CCCC3=O)cc2)cc1,25.2,-5.0,1.7,0.7,x,x
CC(C)CCCCCCCCCCCCC(=O)NCC(=O)NC1C(C)OC(Nc2ncnc3nc[nH]c23)C(O)C1O (stereo not given),72.5*,-4.4,x,-0.9,98.1*,97.0*
Cc1cc(NC2CCCC2)n2ncc(-c3ccccc3)c2n1,55.7,3.4,-1.3,1.3,21.1,-67.0
c1ccc(CNc2nc(NCc3ccccc3)c3sccc3n2)cc1,62.5,0.4,x,-0.5,73.7*,60.7
COc1cc(NS(=O)(=O)c2ccc(C)cc2)c2ncccc2c1,82.3*,0.7,-0.4,-0.8,-20.3,3.2
CC(=O)NCCNc1nc2c(-c3ccccc3)nnn2c2ccccc12,-22.0,2.8,0.5,1.2,x,x
CN(C)c1cc(NC(=O)CNC(C)(C)C)c(O)c2c1C[C@H]1C[C@H]3[C@H](N(C)C)C(=O)C(C(N)=O)=C(O)[C@@]3(O)C(=O)C1=C2O,x,-36.2,x,x,x,x
SMILES,NR2E3 ag-1,NR1D1 modulator,NR2E3 ag-2,PG9 binder,NR2E3 ag confirm,VP16 counter
Cc1ccc(C(=O)N(Cc2ccco2)c2c(N)n(Cc3ccccc3)c(=O)[nH]c2=O)cc1,7.4,0.6,x,0.0,x,x
Nn1c(SCc2ccc([N+](=O)[O-])cc2)nnc1-c1n[nH]c2c1CCC2,x,0.3,x,x,x,x
Cc1ccc(CN2CCCCC(NC(=O)c3ccccc3)C2=O)cc1 (stereo not given),x,-0.8,x,x,x,x
O=C(NCc1ccco1)c1ccc(Cn2c(=O)c3ccccc3n(Cc3cccc(Cl)c3)c2=O)cc1,0.9,1.0,-0.2,2.7,x,x
CCOC(=O)c1cc2sccc2n1CC(=O)Nc1ccc(OC)c(OC)c1,-14.1,3.3,1.8,-0.2,x,x
O=C(NCCc1ccc(Cl)cc1)c1ccc2nc[nH]c2c1,-27.4,-1.2,-1.0,-0.8,x,x
CCCCCCCCNS(=O)(=O)CC1NCc2cc(F)ccc21 (stereo not given),x,-0.9,x,x,x,x
COC(=O)Cn1c(=O)c(=O)n(CC(=O)OC)c2ccccc21,-7.0,-5.6,0.4,-3.4,x,x
N[C@H](C(=O)O)[C@H](O)c1ccc(O)c(O)c1,x,-43.7,x,x,x,x
O=C(C1CCCN(S(=O)(=O)c2ccc(Br)s2)C1)N1CCN(Cc2ccccc2)CC1 (stereo not given),x,0.5,x,x,x,x
COc1cnc(-c2ccccn2)nc1Sc1cccc(Cl)c1,52.4,-1.9,0.4,0.1,62.6,4.6
COc1cc2c(cc1OC)-c1cc(Nc3ccc4c(c3)OCCO4)nc(=O)n1CC2,55.0,-0.6,3.4,-3.5,28.4,-11.6
N#C/C(=N\Nc1cccc([N+](=O)[O-])c1)C(=O)c1ccc(Br)cc1,95.4*,2.9,-0.9,-0.2,99.2*,86.2*
Cc1ccc(NC(=O)OC2CCC23CCCCC3)cc1 (stereo not given),x,1.6,x,x,x,x
CC1=CCC(C(=O)O)C(C(=O)Nc2ccc(-c3nc4ccc(C)cc4s3)cc2)C1 (stereo not given),50.5,4.5,2.5,0.3,55.1,-37.5
COc1ccccc1NC(=O)CSc1nnnn1-c1ccc2c(c1)OCO2,68.7,-1.4,-1.4,-0.4,64.3,9.4
O=C1C=CC2(C=C1)O[C@H](Cc1ccccc1)[C@@H](Cc1ccccc1)O2,100.4*,3.4,x,2.2,99.6*,67.6
Cc1ccc(C)c(N2CCN(S(=O)(=O)c3csc(C(N)=O)c3)CC2)c1,61.2,1.2,0.9,-1.2,16.8,38.9
CCCCn1c(=N)n(CC(O)COc2cccc(C)c2)c2ccccc21 (stereo not given),48.8,0.1,-2.1,0.9,-8.8,29.9
CC1CCC2(CC1)CCN(CCCOC(=O)NCc1ccc(Cl)cc1)C2=O (stereo not given),x,4.8,x,x,x,x
CCOC(=O)c1cc2sc(C)cc2n1CC(=O)N(CC)CC,-2.6,-1.7,-0.3,0.9,x,x
Cc1cc(C(=O)CSc2nnc(-c3ccccc3)n2-c2ccccc2)c(C)n1-c1ncn[nH]1,12.5,-0.3,-1.0,2.6,x,x
CCOC(=O)N1CCC(NC(=O)C2CCCN(Cc3nc(-c4cccc(C)c4)oc3C)C2)CC1 (stereo not given),74.9*,-2.4,1.3,-1.5,75.6*,68.0
O=C(NC(=S)N(Cc1ccccc1)Cc1ccccc1)c1ccccc1F,65.2,-5.4,3.4,0.1,20.8,21.2
COc1cc(NC(=O)COc2cc(O)c3c(c2)OC(C)(C)CC3=O)cc(OC)c1OC,82.3*,9.6,-1.3,-1.5,58.9,84.1*
Cc1ccc(OCC(=O)c2cc(C)n(-c3ccccc3)c2C)c([N+](=O)[O-])n1,73.4*,4.6,-1.9,0.9,61.1,66.7

# Assay outcomes as filed in PubChem.
